Source: ChEMBL document CHEMBL3091373, “Phenylspirodrimanes with anti-HIV activity from the sponge-derived fungus Stachybotrys chartarum MXH-X73” (J Nat Prod, 2013)

What was measured:
[1] = system: Human immunodeficiency virus 1; test: Antiviral activity against wild-type HIV-1 infected in HEK293T cells co-transfected with VSVG protein assessed as time required for 50% failure of viral replication at 10 uM by luciferase reporter gene assay; format: functional, HEK-293T
In short: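 Time-of-addition run: HEK 293T cells seeded 6 × 10^4/well, held overnight at 37 °C, then infected with VSVG/HIV-wt pseudoparticles (t = 0 at particle addition). Compounds added at a final 10 μM at 0, 2, 4, 6, 8, 10, 12, 14 or 16 h. Cells lysed 48 h post-infection and luciferase activity measured.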

HEK-293T = test: Cytotoxicity against human 293T cells at 10 uM after 48 hrs; format: cell-based
In short: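 293T cells at the anti-HIV assay culture conditions (seeded 6 × 10^4 cells/well the day before), compound in DMSO incubated 48 h without virus; viability read with a cell proliferation assay kit.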

[2] = target: Human immunodeficiency virus type 1 reverse transcriptase (Human immunodeficiency virus 1, UniProt Q72547); test: (§1) Inhibition of HIV-1 reverse transcriptase after 1 hr by spectrophotometry
In short: (§2)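 RNA-dependent DNA polymerase activity. Started with reverse transcriptase, 1 h at 37 °C. Product captured on streptavidin plate 1 h at 37 °C, TMB 15 min, stopped with H2SO4, OD450. Dose-response EC50.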

[3] = target: Human immunodeficiency virus type 1 reverse transcriptase (Human immunodeficiency virus 1) (UniProt Q72547); test: as §1; in short: as §2
[4] = system: Human immunodeficiency virus 1; test: Antiviral activity against HIV-1 expressing reverse transcriptase L100I/K103N double mutant infected in human 293T cells co-transfected with VSVG protein assessed as inhibition of viral-replication incubated 15 mins prior to viral-infection measured after 48 hrs by luciferase reporter gene assay; format: functional, organism-based; conditions: Human immunodeficiency virus 1, HEK-293T
In short: (§3)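 VSV-G-pseudotyped single-cycle HIV made by Ca3(PO4)2 co-transfection of 293T cells with env-deficient pNL4-3.luc.R-E- (wild-type or RT mutant) vector; medium changed 16 h post-transfection, supernatant harvested at 48 h, filtered, diluted to 0.2 ng p24/mL. Target 293T cells seeded 6 × 10^4/well the day before; compounds in DMSO added 15 min pre-infection; luciferase of lysates read 48 h post-infection.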

[5] = system: Human immunodeficiency virus 1; test: Antiviral activity against wild-type HIV-1 infected in human 293T cells co-transfected with VSVG protein assessed as inhibition of viral-replication incubated 15 mins prior to viral-infection measured after 48 hrs by luciferase reporter gene assay; format: functional, organism-based; conditions: Human immunodeficiency virus 1, HEK-293T; in short: as §3
[6] = system: Human immunodeficiency virus 1; test: Antiviral activity against HIV-1 expressing reverse transcriptase K103N/G190A double mutant infected in human 293T cells co-transfected with VSVG protein assessed as inhibition of viral-replication incubated 15 mins prior to viral-infection measured after 48 hrs by luciferase reporter gene assay; format: functional, organism-based; conditions: Human immunodeficiency virus 1, HEK-293T; in short: as §3
[7] = system: Human immunodeficiency virus 1; test: Ratio of EC50 for HIV-1 expressing reverse transcriptase K103N/G190A double mutant to EC50 for wild-type HIV-1; format: functional
In short: (§4)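 Fold change, computed as the EC50 against each VSV-G-pseudotyped NNRTI-resistant RT-mutant HIV-1 divided by the EC50 against wild-type pseudovirus. Both EC50s come from the 293T single-cycle luciferase infection assay, with compound added 15 min before infection and read at 48 h.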

[8] = system: Human immunodeficiency virus 1; test: Ratio of EC50 for HIV-1 expressing reverse transcriptase K103N mutant to EC50 for wild-type HIV-1; format: functional; in short: as §4
[9] = system: Human immunodeficiency virus 1; test: Antiviral activity against HIV-1 expressing reverse transcriptase K103N/V108I double mutant infected in human 293T cells co-transfected with VSVG protein assessed as inhibition of viral-replication incubated 15 mins prior to viral-infection measured after 48 hrs by luciferase reporter gene assay; format: functional, organism-based; conditions: Human immunodeficiency virus 1, HEK-293T; in short: as §3
[10] = system: Human immunodeficiency virus 1; test: Antiviral activity against HIV-1 expressing reverse transcriptase K103N/P225H double mutant infected in human 293T cells co-transfected with VSVG protein assessed as inhibition of viral-replication incubated 15 mins prior to viral-infection measured after 48 hrs by luciferase reporter gene assay; format: functional, organism-based; conditions: Human immunodeficiency virus 1, HEK-293T; in short: as §3
[11] = system: Human immunodeficiency virus 1; test: Ratio of EC50 for HIV-1 expressing reverse transcriptase K103N/P225H double mutant to EC50 for wild-type HIV-1; format: functional; in short: as §4
[12] = system: Human immunodeficiency virus 1; test: Ratio of EC50 for HIV-1 expressing reverse transcriptase L100I/K103N double mutant to EC50 for wild-type HIV-1; format: functional; in short: as §4
[13] = system: Human immunodeficiency virus 1; test: Antiviral activity against HIV-1 expressing reverse transcriptase K103N mutant infected in human 293T cells co-transfected with VSVG protein assessed as inhibition of viral-replication incubated 15 mins prior to viral-infection measured after 48 hrs by luciferase reporter gene assay; format: functional, organism-based; conditions: Human immunodeficiency virus 1, HEK-293T; in short: as §3
[14] = system: Human immunodeficiency virus 1; test: Ratio of EC50 for HIV-1 expressing reverse transcriptase K103N/V108I double mutant to EC50 for wild-type HIV-1; format: functional; in short: as §4

Compound: Cc1cn([C@H]2C[C@H](N=[N+]=[N-])[C@@H](CO)O2)c(=O)[nH]c1=O [ZIDOVUDINE]
- Time [1]: 11.59 h

Compound: C[C@@H]1CC[C@H]2C(C)(C)[C@H](O)C(O)C[C@]2(C)[C@@]12Cc1c(O)cc(CO)c(C=O)c1O2 (some centres undefined)
- Activity (HEK-293T): Non-toxic

Compound: C[C@@H]1CC[C@H]2C(C)(C)[C@H](O)CC[C@]2(C)[C@@]12Cc1c(O)cc3c(c1O2)CN(CCCCN1Cc2c(cc(O)c4c2O[C@]2(C4)[C@H](C)CC[C@H]4C(C)(C)[C@H](O)CC[C@@]42C)C1=O)C3=O
- Activity (HEK-293T): Non-toxic

Compound: C[C@@H]1CC[C@H]2C(C)(C)[C@H](O)CC[C@]2(C)[C@@]12Cc1c(O)cc3c(c1O2)CN([C@@H](CCC(=O)O)C(=O)O)C3=O
- Activity (HEK-293T): Non-toxic

Compound: CC(=O)CN1Cc2c(cc(O)c3c2O[C@]2(C3)[C@H](C)CC[C@H]3C(C)(C)[C@H](O)CC[C@@]32C)C1=O
- Time [1]: 12.66 h
- EC50 [2]: 50 µM
- inhibition [3]: Dose-dependent effect
- EC50 [4]: 23.8 µM
- Activity (HEK-293T): Non-toxic
- EC50 [5]: 8.4 µM
- EC50 [6]: 14.2 µM
- Ratio EC50 [7]: 1.7
- Ratio EC50 [8]: 0.8
- EC50 [9]: 13.3 µM
- EC50 [10]: 6.2 µM
- Ratio EC50 [11]: 0.7
- Ratio EC50 [12]: 2.8
- EC50 [13]: 7 µM
- Ratio EC50 [14]: 1.6

Compound: C[C@@H]1CC[C@H]2C(C)(C)[C@H](O)[C@H](O)C[C@]2(C)[C@@]12Cc1c(O)cc(CO[C@H]3O[C@H](CO)[C@@H](O)[C@H](O)[C@H]3O)c(C=O)c1O2
- Activity (HEK-293T): Non-toxic

Compound: COC(=O)[C@H](CCC(=O)O)N1Cc2c(cc(O)c3c2O[C@]2(C3)[C@H](C)CC[C@H]3C(C)(C)[C@H](O)CC[C@@]32C)C1=O
- Activity (HEK-293T): Non-toxic

Compound: C[C@@H]1CC[C@H]2C(C)(C)[C@H](O)CC[C@]2(C)[C@@]12Cc1c(O)cc3c(c1O2)CN(CCCCCN1Cc2c(cc(O)c4c2O[C@]2(C4)[C@H](C)CC[C@H]4C(C)(C)[C@H](O)CC[C@@]42C)C1=O)C3=O
- Activity (HEK-293T): Non-toxic

Compound: O=C1Nc2ccc(Cl)cc2[C@@](C#CC2CC2)(C(F)(F)F)O1 [EFAVIRENZ]
- Time [1]: 13.06 h

Compound: Cc1cc(O)c2c(c1C=O)O[C@]1(C2)[C@H](C)CC[C@H]2C(C)(C)[C@H](O)CC[C@@]21C
- Activity (HEK-293T): Non-toxic

Compound: COC(=O)CC[C@@H](C(=O)O)N1Cc2c(cc(O)c3c2O[C@]2(C3)[C@H](C)CC[C@H]3C(C)(C)[C@H](O)CC[C@@]32C)C1=O
- Activity (HEK-293T): Non-toxic

Compound: Cc1ccnc2c1NC(=O)c1cccnc1N2C1CC1 [NEVIRAPINE]
- EC50 [4]: 3.3 µM
- EC50 [5]: 0.023 µM
- EC50 [6]: 51.9 µM
- EC50 [9]: 7.5 µM
- EC50 [10]: 23.3 µM
- EC50 [13]: 2.3 µM

Compound: Cc1nnc(C(=O)NC(C)(C)c2nc(C(=O)NCc3ccc(F)cc3)c(O)c(=O)n2C)o1
- Time [1]: 17.78 h

Compound: C[C@@H]1CC[C@H]2C(C)(C)[C@H](O)CC[C@]2(C)[C@@]12Cc1c(O)cc(CO[C@H]3O[C@H](CO)[C@@H](O)[C@H](O)[C@H]3O)c(C=O)c1O2
- Activity (HEK-293T): Non-toxic

Compound: C[C@@H]1CC[C@H]2C(C)(C)[C@H](O)CC[C@]2(C)[C@@]12Cc1c(O)cc(CO)c(C=O)c1O2
- Activity (HEK-293T): Non-toxic
